In ChEMBL document CHEMBL2311293, “Discovery of agonists of cannabinoid receptor 1 with restricted central nervous system penetration aimed for treatment of gastroesophageal reflux disease” (J Med Chem, 2013):
≈ marks a conversion by molar mass, not a printed value.

Legend:
[1] = Lipophilicity, log D of the compound; conditions: octanol/water
Cannabinoid receptor 1 [2] = molecular target: T1, Cannabinoid receptor 1 (Homo sapiens, UniProt P21554); assay: Displacement of [3H]-CP55,940 from human CB1 receptor expressed in HEK293S cell membranes by scintillation counting analysis
T1 sequence (P21554 whole entry): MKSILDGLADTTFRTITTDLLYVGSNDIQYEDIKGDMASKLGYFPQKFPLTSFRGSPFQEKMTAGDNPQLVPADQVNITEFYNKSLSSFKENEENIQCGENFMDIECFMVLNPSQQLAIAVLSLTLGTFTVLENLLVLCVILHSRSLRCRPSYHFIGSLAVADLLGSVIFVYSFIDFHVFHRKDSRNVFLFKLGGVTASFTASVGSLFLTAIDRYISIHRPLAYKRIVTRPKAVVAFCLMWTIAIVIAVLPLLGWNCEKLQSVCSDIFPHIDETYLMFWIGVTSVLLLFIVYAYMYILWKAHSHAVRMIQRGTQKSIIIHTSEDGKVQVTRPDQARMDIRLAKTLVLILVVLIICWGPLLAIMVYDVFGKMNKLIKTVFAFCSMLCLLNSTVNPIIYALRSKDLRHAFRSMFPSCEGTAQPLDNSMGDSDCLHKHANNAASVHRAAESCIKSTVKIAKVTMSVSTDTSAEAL

Cannabinoid receptor 1 [3] = molecular target: T1, Cannabinoid receptor 1; assay: Agonist activity at human CB1 receptor expressed in HEK293S cell membranes after 1 hr by GTPgamma[35S] binding assay relative to WIN 55,212-2
Method in brief: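 HEK293S membranes with cloned human CB1 (5 µg protein/well) in Hepes buffer pH 7.4, 100 mM NaCl, 5 mM MgCl2, 1 mM EDTA, 0.1% BSA, 15 µM GDP final. GTPγ[35S] added to start, 1 h at rt, filtered, counted. Basal from 8 wells; maximum from 8 wells with 10 µM reference agonist. Emax expressed as % of that reference. 10-point curves; mean of three experiments.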

Cannabinoid receptor 1 [4] = molecular target: T1, Cannabinoid receptor 1; assay: Agonist activity at human CB1 receptor expressed in HEK293S cell membranes after 1 hr by GTPgamma[35S] binding assay
Cannabinoid receptor 2 = Cannabinoid receptor 2 (Homo sapiens, UniProt P34972); assay: Displacement of [3H]-CP55,940 from human CB2 receptor expressed in Sf9 cell membranes by scintillation counting analysis
Cannabinoid receptor 2, sequence (P34972 whole entry): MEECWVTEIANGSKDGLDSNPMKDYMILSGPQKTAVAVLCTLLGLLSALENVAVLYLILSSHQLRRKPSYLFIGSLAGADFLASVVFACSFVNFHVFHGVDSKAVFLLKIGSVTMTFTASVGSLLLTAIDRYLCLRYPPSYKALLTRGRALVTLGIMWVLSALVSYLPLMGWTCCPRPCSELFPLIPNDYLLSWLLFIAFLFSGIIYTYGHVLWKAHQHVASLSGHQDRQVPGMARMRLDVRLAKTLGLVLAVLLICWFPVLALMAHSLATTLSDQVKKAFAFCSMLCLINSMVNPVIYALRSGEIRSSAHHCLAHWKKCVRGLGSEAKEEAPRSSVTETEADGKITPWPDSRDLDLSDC
Method in brief: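 Membranes from Sf9 cells expressing cloned hCB2 (baculovirus) in 50 mM Tris, 2.5 mM EDTA, 5 mM MgCl2, 0.5 mg/mL fatty-acid-free BSA, pH 7.4. 60 min at rt, GF/B filtration, scintillation counting. 10-point curves; IC50 mean of three independent experiments.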

[5] = Ratio of drug level in brain to plasma in Sprague-Dawley rat; format: ADME, cell-free; conditions: for Kp: Sprague-Dawley, brain and plasma, read-out: BPR
Method in brief: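 Total brain-to-plasma ratio from in vivo Sprague-Dawley rat samples, compound given as 4 h constant-rate i.v. infusion to steady state.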

[6] = Ratio of unbound fraction in brain to plasma in Sprague-Dawley rat; format: ADME, cell-free
Method in brief: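 Steady-state total brain/plasma ratio in Sprague-Dawley rats after 4 h constant-rate i.v. infusion, corrected by unbound fraction in brain (rat brain slices) and in plasma (equilibrium dialysis).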

[7] = (§1) Apparent permeability from apical to basolateral side in human Caco2 cells at pH 7.4; format: ADME, cell-based; conditions: Caco-2, pH 7.4
Method in brief: (§2)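 Caco-2 monolayers at pH 7.4, apparent permeability measured for apical-to-basolateral transport.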

[8] = Solubility of the compound in Hank's balanced saline solution at pH 7.4 after 24 hrs by HPLC analysis; format: physicochemical
Method in brief: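 Compound in DMSO added to Hanks balanced saline solution pH 7.4, shaken 24 h.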

[9] = molecular target: Voltage-gated inwardly rectifying potassium channel KCNH2 (Homo sapiens, UniProt Q12809); assay: Inhibition of human ERG expressed in CHO cells by patch clamp assay; format: cell-based
Voltage-gated inwardly rectifying potassium channel KCNH2, sequence (Q12809 whole entry): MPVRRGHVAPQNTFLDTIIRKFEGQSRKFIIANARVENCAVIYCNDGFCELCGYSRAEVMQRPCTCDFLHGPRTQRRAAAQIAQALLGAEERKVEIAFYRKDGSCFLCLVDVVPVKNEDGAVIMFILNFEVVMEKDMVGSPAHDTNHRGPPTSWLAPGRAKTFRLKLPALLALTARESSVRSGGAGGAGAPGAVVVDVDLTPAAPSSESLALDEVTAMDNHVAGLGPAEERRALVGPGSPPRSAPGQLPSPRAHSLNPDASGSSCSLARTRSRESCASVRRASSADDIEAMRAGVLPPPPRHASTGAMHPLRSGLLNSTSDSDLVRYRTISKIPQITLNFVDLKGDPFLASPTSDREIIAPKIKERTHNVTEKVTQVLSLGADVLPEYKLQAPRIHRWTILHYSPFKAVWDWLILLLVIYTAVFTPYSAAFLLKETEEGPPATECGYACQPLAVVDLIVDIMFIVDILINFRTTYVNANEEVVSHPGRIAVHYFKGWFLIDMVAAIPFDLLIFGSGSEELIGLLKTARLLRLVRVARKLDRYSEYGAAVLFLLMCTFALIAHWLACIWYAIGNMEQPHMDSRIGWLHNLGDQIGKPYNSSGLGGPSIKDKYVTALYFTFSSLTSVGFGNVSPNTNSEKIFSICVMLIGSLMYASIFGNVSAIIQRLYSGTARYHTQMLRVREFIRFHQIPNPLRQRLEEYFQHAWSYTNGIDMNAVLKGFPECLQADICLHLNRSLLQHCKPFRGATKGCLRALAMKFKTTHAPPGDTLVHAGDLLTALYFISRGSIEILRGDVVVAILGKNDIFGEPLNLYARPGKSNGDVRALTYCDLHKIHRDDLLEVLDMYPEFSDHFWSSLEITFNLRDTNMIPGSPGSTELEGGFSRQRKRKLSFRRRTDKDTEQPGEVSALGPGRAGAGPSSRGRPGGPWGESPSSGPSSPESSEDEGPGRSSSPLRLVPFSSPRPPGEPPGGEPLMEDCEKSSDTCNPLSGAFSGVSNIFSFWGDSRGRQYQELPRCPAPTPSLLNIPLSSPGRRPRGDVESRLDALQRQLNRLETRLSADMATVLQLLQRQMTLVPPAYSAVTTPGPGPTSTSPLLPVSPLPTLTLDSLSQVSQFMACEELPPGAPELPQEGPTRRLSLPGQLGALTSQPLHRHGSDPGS
Method in brief: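 Patch clamp (IonWorks) in CHO cells expressing hERG.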

[10] = Clearance in Sprague-Dawley rat at 2 umol/kg, iv; format: ADME, organism-based; conditions: in vivo
Method in brief: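 Sprague-Dawley rats given 2 µmol/kg i.v.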

[11] = Oral bioavailability in Sprague-Dawley rat at 10 umol/kg; format: ADME, organism-based; conditions: in vivo
Method in brief: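 Sprague-Dawley rats given 10 µmol/kg p.o., with i.v. reference dose of 2 µmol/kg.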

Cytochrome P450 2C9 = Cytochrome P450 2C9 (Homo sapiens, UniProt P11712); assay: Inhibition of human recombinant CYP2C9 expressed in Escherichia coli cells; format: ADME
Cytochrome P450 2C9, sequence (P11712 whole entry): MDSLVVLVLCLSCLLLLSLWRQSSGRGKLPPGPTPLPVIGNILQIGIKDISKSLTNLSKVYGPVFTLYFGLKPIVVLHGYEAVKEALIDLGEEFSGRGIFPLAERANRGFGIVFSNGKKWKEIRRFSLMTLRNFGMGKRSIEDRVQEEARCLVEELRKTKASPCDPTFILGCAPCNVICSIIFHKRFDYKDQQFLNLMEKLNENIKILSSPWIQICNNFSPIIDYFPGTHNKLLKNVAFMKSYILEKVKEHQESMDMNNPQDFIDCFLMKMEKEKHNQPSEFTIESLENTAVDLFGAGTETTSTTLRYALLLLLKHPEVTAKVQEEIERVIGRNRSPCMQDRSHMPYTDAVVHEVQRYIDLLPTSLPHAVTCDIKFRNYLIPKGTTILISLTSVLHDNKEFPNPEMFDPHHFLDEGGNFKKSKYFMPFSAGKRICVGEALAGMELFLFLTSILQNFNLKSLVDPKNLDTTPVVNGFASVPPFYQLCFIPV

Cytochrome P450 3A4 = Cytochrome P450 3A4 (Homo sapiens, UniProt P08684); assay: Inhibition of human recombinant CYP3A4 expressed in Escherichia coli cells; format: ADME
Cytochrome P450 3A4, sequence (P08684 whole entry): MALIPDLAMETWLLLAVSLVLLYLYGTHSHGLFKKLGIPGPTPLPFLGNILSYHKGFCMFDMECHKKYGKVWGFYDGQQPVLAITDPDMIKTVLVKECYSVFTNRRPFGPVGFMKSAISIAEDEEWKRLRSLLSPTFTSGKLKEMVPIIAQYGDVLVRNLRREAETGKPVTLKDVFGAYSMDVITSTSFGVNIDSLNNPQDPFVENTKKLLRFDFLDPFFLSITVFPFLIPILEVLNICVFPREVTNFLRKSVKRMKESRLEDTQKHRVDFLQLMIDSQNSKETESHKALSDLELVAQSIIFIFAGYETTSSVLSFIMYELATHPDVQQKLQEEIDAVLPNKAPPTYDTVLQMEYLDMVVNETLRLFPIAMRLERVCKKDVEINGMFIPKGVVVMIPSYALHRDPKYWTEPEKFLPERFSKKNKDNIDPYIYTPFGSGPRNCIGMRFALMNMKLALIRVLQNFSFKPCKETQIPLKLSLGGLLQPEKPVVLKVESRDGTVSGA

Caco-2 = assay: as §1; format: ADME, cell-based; conditions: Caco-2, pH 7.4; method in brief: as §2

SMILES | logD [1] | IC50 (Cannabinoid receptor 1 [2]) [µM] | Emax (Cannabinoid receptor 1 [3]) [%] | EC50 (Cannabinoid receptor 1 [4]) [µM] | IC50 (Cannabinoid receptor 2) [µM] | other results
C[S+]([O-])Cc1ccc(C(=O)Nc2cccnc2C(=O)NCC2CCC2)c2ccccc12 (centres undefined) | 4.6 | 7 | 110 | 0.0059 |  | 
O=C(NCC1CCC1)c1ncccc1NC(=O)c1cccc2cnccc12 | 5.1 | 0.22 |  |  | 0.038 | 
O=C(NCC1CCC1)c1ncccc1NC(=O)c1cccc2cccnc12 | 5.5 | 0.32 |  |  | 0.36 | 
O=C(NCC1CCCCC1)c1ccncc1NC(=O)c1cccc2ccccc12 | 5.5 | 3.6 |  |  | > 8.9 | 
CS(=O)(=O)Cc1ccc(C(=O)Nc2cccnc2C(=O)NCC2CCC2)c2ccccc12 |  | 240 | 77 | 0.26 |  | 
C[S+]([O-])Cc1ccc(C(=O)Nc2cccnc2C(=O)NCC2CCOCC2)c2ccccc12 (centres undefined) | 2.8 | 0.049 | 110 | 0.087 | 2.5 | Kp [5]: 0.018; BPR [6]: 0.01; Papp A→B [7]: 23 ×10⁻⁶ cm/s; solubility at 24 h [8]: 79 µM (≈ 36.8 µg/mL); IC50 [9]: > 32 µM; clearance [10]: 14 mL/min/kg; bioavailability [11]: 31%; IC50 (Cytochrome P450 2C9): 19 µM; IC50 (Cytochrome P450 3A4): > 20 µM
C[S+]([O-])Cc1ccc(C(=O)Nc2nccnc2C(=O)NCC2CCC2)c2ccccc12 (single isomer, unassigned) [listing 1 of 2 here] | 2.7 | 0.037 |  | 0.032 |  | Kp [5]: 0.02; BPR [6]: 0.011; Papp (Caco-2): 9 ×10⁻⁶ cm/s
C[S@@+]([O-])Cc1ccc(C(=O)Nc2cccnc2C(=O)NCC2CCOCC2)c2ccccc12 | 2.9 | 0.021 | 100 | 0.031 |  | Kp [5]: 0.031; BPR [6]: 0.03; Papp A→B [7]: 26 ×10⁻⁶ cm/s
COc1ccc(NC(=O)c2ccc(Cn3ccnn3)c3ccccc23)c(C(=O)NCC2CCC2)n1 | 5.7 | 0.00097 | 54 | 0.0013 |  | Kp [5]: 0.31; BPR [6]: 0.093; Papp A→B [7]: 0.96 ×10⁻⁶ cm/s
O=C(NCC1CCCCC1)c1ncccc1NC(=O)c1cccc2ccccc12 | 8.1 | 0.01 | 110 | 0.024 | 0.11 | 
O=C(NCC1CCOCC1)c1ncccc1NC(=O)c1cccc2nccnc12 | 2.5 | > 9.9 |  |  | > 10 | 
O=C(NCC1CCC1)c1ncccc1NC(=O)c1ccc(Cn2ccnn2)c2ccccc12 | 5.3 | 0.71 | 110 | 0.0014 | 0.065 | 
O=C(NCC1CCC1)c1ncccc1NC(=O)c1cccc2ccccc12 |  | 0.0061 | 110 | 0.023 | 0.026 | 
O=C(NCC1CCCCC1)c1cccnc1NC(=O)c1cccc2ccccc12 | 4.7 | > 10 |  |  | > 10 | 
O=C(NCC1CCOCC1)c1ncccc1NC(=O)c1ccc(C(=O)O)c2ccccc12 |  | > 10000 |  |  | > 10 | 
CN(C)Cc1ccc(C(=O)Nc2cccnc2C(=O)NCC2CCC2)c2ccccc12 |  |  | 100 | 0.18 | 0.19 | 
C[S+]([O-])Cc1ccc(C(=O)Nc2nccnc2C(=O)NCC2CCC2)c2ccccc12 (stereo in doubt; 18f) [listing 1 of 2 here] |  |  | 120 |  |  | 

SMILES | logD [1] | IC50 (Cannabinoid receptor 1 [2]) [µM] | Emax (Cannabinoid receptor 1 [3]) [%] | EC50 (Cannabinoid receptor 1 [4]) [µM] | IC50 (Cannabinoid receptor 2) [µM] | other results
O=C(NCC1CCCCC1)c1nccnc1NC(=O)c1cccc2ccccc12 |  | 0.091 | 120 | 0.48 | 1.4 | 
O=C(NCC1CCC1)c1ncccc1NC(=O)c1ccc(Cn2cccc2)c2ccccc12 |  |  | 82 | 0.17 | 0.34 | 
O=C(NCC1CCCCC1)c1cc(Cl)ccc1NC(=O)c1cccc2ccccc12 | 7.8 | 0.16 | 77 | 0.26 | 1.8 | 
O=C(NCC1CCC1)c1ncccc1NC(=O)c1ccc(Cn2ccnc2)c2ccccc12 |  |  | 100 | 0.04 | 0.33 | 
O=C(Nc1cccnc1C(=O)NCC1CCOCC1)c1ccc2ncsc2c1 | 3.5 | > 6.7 |  |  | > 10 | 
COCc1ccc(C(=O)Nc2cccnc2C(=O)NCC2CCC2)c2ccccc12 |  |  | 110 | 0.0059 | 0.019 | 
COc1ccc(NC(=O)c2ccnc3ccccc23)c(C(=O)NCC2CCC2)n1 | 5.9 | 15 | 51 | 0.016 | 0.1 | 
O=C(NCC1CCOCC1)c1ncccc1NC(=O)c1cccc2ccccc12 | 5.1 | 0.031 | 110 | 0.081 | 0.26 | Kp [5]: 3
C[S+]([O-])Cc1ccc(C(=O)Nc2nccnc2C(=O)NCC2CCC2)c2ccccc12 (single isomer, unassigned) [listing 2 of 2 here] |  |  | 110 |  |  | 
O=C(NCC1CCC1)c1nc(OCCOCCO)ccc1NC(=O)c1ccnc2ccccc12 | 4.1 | 10 | 130 | 0.014 | 1.2 | 
O=C(NCC1CCCCC1)c1cnccc1NC(=O)c1cccc2ccccc12 | 6.1 | 1.4 |  |  | 9 | 
O=C(Nc1cccnc1C(=O)NCC1CCOCC1)c1cccc2c1OCCO2 | 3.8 | 1.2 |  |  | 5.7 | 
O=C(NCC1CCC1)c1nc(OCCO)ccc1NC(=O)c1ccnc2ccccc12 | 4 | 73 | 51 | 0.12 | 2.5 | 
O=C(NCC1CCC1)c1ncccc1NC(=O)c1ccc(Cn2cccn2)c2ccccc12 | 6.2 | 13 | 93 | 0.023 | 0.069 | 
C[S+]([O-])Cc1ccc(C(=O)Nc2nccnc2C(=O)NCC2CCC2)c2ccccc12 (stereo in doubt; 18f) [listing 2 of 2 here] |  | 0.047 |  | 0.12 | 0.3 | BPR ([5]; brain): 0.022; BPR [6]: 0.03; Papp (Caco-2): 20 ×10⁻⁶ cm/s; solubility at 24 h [8]: 87 µM (≈ 38 µg/mL); IC50 [9]: 17 µM; clearance [10]: 26 mL/min/kg; bioavailability [11]: 52%; IC50 (Cytochrome P450 2C9): > 20 µM; IC50 (Cytochrome P450 3A4): > 20 µM
O=C(NCC1CCC1)c1ncccc1NC(=O)c1ccnc2ccccc12 |  | 0.028 | 94 | 0.079 | 0.082 | 
C[S@+]([O-])Cc1ccc(C(=O)Nc2cccnc2C(=O)NCC2CCOCC2)c2ccccc12 | 2.9 | 0.6 |  |  |  | Papp A→B [7]: 0.61 ×10⁻⁶ cm/s
